“And” between values parts separate entries of the source, which are not always exact repeats. Identical values can stand only once. Values belong to the compound of their own block, whether it stands above or below them.
Tests used:
CYP3A4 = conditions: cited from earlier work
[1] = Clinical pharmacokinetics of CLP and its metabolites in plasma; assay type: in vivo, patients (human)
Summary of the method: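 Caucasian patients scheduled for PCI or coronarography got 75 mg daily for 7 days, fasting. On day 7, plasma was sampled at 0.5, 1, 2, 3, 4, 6, 12 and 24 h (44 patients) or at 0.5 and 2 h only (38). Plasma was spiked with piroxicam, acetonitrile-precipitated, filtered, dried and reconstituted for HPLC–MS/MS. Quantifiable ranges were parent 0.25–5, derivatized thiol metabolites 0.25–50 and main metabolite 50–10,000 ng/mL. Tmax was taken directly from measured concentrations.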

[2] = in vivo; cited from earlier work
[3] = cited from earlier work
[4] = tested on: ADP-induced platelet aggregation; conditions: 75 mg CLP daily
platelet aggregation = conditions: cited from earlier work

Structure (SMILES): COC(=O)[C@H](c1ccccc1Cl)N1CCC2SC(=O)C=C2C1 (stereo partly drawn) [2-oxo-CLP]
share of 2-oxo-CLP transformed into the thiol entities by CYP3A4 (CYP3A4): ~40% and 39.8%

Tmax ([1]; human, plasma, oral, 75 mg): 1 h
Structure (SMILES): COC(=O)[C@H](c1ccccc1Cl)N1CCc2sccc2C1 [CLP, Clopidogrel]
share of absorbed drug undergoing bioactivation pathway to thiol metabolite [2]: Approximately 15%
patients treated with CLP who respond poorly to the drug [3]: 5–50%
median AUCagr for wt/wt genotype versus heterozygotes ([4]; samples 2–3 h after administration, p = 0.484): lower
classification of patients by response to CLP ([4]; threshold for CLP resistance AUCagr above 486 AU*min): Almost all studied patients were classified as responders

time after CLP administration up to which concentrations were quantifiable ([1]; patients, 75 mg CLP daily, day 7, plasma): up to 24 h
Structure (SMILES): O=C(O)[C@H](c1ccccc1Cl)N1CCc2sccc2C1 [CLPM]

Structure (SMILES): COC(=O)[C@H](c1ccccc1Cl)N1CCC(S)/C(=C\C(=O)O)C1 (stereo partly drawn) [H3]
antiaggregation properties (platelet aggregation): only H4 exhibits antiaggregation properties

Structure (SMILES): COC(=O)C(c1ccccc1Cl)N1CCC(S)C(=CC(=O)O)C1 (stereo not drawn) [H4]
antiaggregation properties (platelet aggregation): exhibits antiaggregation properties

— publication PMC5306247 (European Journal of Drug Metabolism and Pharmacokinetics, 2016)
